Only some compounds are listed: those with a hit (about 2% of all), similar ones and a draw of the others.
CAL PDZ FP-1: blocks peptide binding to the human CAL PDZ domain; purified CAL PDZ, TMR-peptide fluorescence polarization, 1 h; inhibition, % at 24.9 µM; 300,000 compounds, 0.92% hits; Q9HD26;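 active = mean inhibition of at least 30% with at least half of replicates also reaching 30%; inconclusive = no clear call, values can overlap the other calls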
S100A4 inh HTS: inhibitors of human S100A4 binding to myosin IIA peptide. P26447. S100A4/TAMRA-MyoIIA peptide fluorescence polarization. inhibition, % at 10.7 µM. 360,000 compounds, 0.14% hits;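 active = mean inhibition of at least 70% across replicates, with every replicate also reaching that level; inconclusive = mean inhibition reaches 70% but some replicates fall short; inactive = mean inhibition below 70%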
Target sequence (P26447 whole entry, looked up): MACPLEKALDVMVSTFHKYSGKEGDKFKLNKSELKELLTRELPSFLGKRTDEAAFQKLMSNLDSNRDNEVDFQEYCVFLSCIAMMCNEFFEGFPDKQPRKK
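Assay system: human S100A4 monomer with TAMRA-labelled myosin IIA peptide / Buffer or medium: Calcium-containing HEPES buffer, pH 7.2 / Reagent: TAMRA-labelled myosin IIA heavy-chain peptide probe, 5 nM / Compound: one dose per compound / Timing: polarization read 5 min after assay mix addition, stable 5–60 min / Benchmarks: neutral control DMSO, positive control TFP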
dFosB act-1: mouse delta FosB homodimer activation. purified delta FosB, TAMRA-CDK5 oligo fluorescence polarization; percent of positive-control signal above neutral wells. activation, % at 25 µM. 340,000 compounds, 0.99% hits. AID 493131;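 active = mean activation above about 17%, with every replicate also reaching it, limit read from the data, passing the limit was not always enough; inconclusive = only one of the two conditions met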
Target sequence (P13346 whole entry, looked up): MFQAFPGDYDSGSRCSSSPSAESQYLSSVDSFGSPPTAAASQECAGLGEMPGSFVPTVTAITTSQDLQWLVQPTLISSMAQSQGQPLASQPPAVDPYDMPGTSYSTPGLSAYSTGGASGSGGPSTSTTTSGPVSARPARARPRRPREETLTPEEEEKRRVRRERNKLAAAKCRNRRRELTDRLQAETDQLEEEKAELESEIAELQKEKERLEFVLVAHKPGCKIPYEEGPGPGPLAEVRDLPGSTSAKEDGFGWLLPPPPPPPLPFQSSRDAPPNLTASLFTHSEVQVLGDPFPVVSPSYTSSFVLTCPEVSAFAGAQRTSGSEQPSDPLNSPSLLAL
CAL PDZ FP-2: blocks peptide binding to human CAL PDZ domain. Q9HD26. purified CAL PDZ, TMR-peptide fluorescence polarization, 1 h. inhibition, % at 20 µM. 330,000 compounds, 0.02% hits;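 active = highest replicate inhibition of at least 40%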
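Read-out basis: mP drop reported as inhibition | Assay system: Tagged CAL PDZ protein CerCALP, purified | Benchmarks: Unlabelled peptide for full inhibition, DMSO wells as neutral | Schedule: 1 h incubation at room temperature before polarization reading | Buffer or medium: Sodium phosphate/NaCl buffer pH 7.4 with TCEP, IgG, Thesit | Doses: Single point, 20 µM | Measured by: Fluorescence polarization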
C2C12 statin: protects C2C12 myotubes from simvastatin toxicity | 330,000 compounds, 0.78% hits | ATP luminescence, 48 h; scaled: DMSO 0, geranylgeraniol control 100 | rescue of ATP level, % at 7.49 µM;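 active = mean ATP rescue above about 67%, or every replicate alone reaching that limit, limit read from the data, passing the limit was not always enough; inconclusive = no clear call, values can overlap the other calls; inactive = mean under the limit and some replicate under it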;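 note: myotubes were challenged with 10 µM simvastatin during compound exposure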
CDK5 inh: CDK5/p35 (human) kinase inhibition; Q00535+Q15078; Recombinant CDK5/p35, ADP-Glo luminescence, 60 min; inhibition, % at 10 µM; 330,000 compounds, 0.01% hits;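 active = highest replicate inhibition of at least 50% and at least 75% of replicates reaching 50%; inconclusive = only one of the two criteria met; inactive = both criteria failed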
dFosB act-2: enhances mouse delta FosB homodimer binding to DNA. shares compounds with dFosB act-1. purified delta FosB, TAMRA-CDK5 oligo fluorescence polarization; normalised: neutral wells 0, positive control 100. activation, % at 24.9 µM. 2,400 tested, under 10 active. AID 588690;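 active = highest replicate activation at or above 34% and every replicate reaching that threshold; inconclusive = meets only one of the two criteria; inactive = meets neither criterion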;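 note: higher polarization means more probe DNA bound by delta FosB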
Of the large screens only hits and unclear results are named; the others gave an inactive call (follow-up assays come after a bar, where shown).

COc1ccccc1N(C)S(=O)(=O)c1ccc(C(=O)OCC(=O)Nc2ccc(C(N)=O)cc2)cc1	dFosB act-1 66 | dFosB act-2 inactive
CCN(CC)CCN(C(=O)c1cc2c(ccc3ccccc32)oc1=O)c1nc2cc3c(cc2s1)OCCO3	dFosB act-1 71 (no result: CAL PDZ FP-1) | dFosB act-2 inactive
Cc1ccc(CCNC(=O)C2CCCN(S(=O)(=O)c3cccc4nsnc34)C2)cc1 (stereo not given)	dFosB act-1 47 (no result: S100A4 inh HTS) | dFosB act-2 inactive
Cc1ccc(CCNC(=O)c2cc(-c3ccncc3)nc3ccc(S(=O)(=O)N4CCOCC4)cc23)cc1	S100A4 inh HTS 148.5, dFosB act-1 29.6 | dFosB act-2 inactive
COc1ccc(-c2cc(C(=O)Nc3ccccc3O)c3ccccc3n2)cc1OC	none (no result: C2C12 statin)
Cc1cc(Br)ccc1SCC(=O)OCC(O)=C(C#N)c1nc2ccccc2[nH]1	none
N#Cc1c(N)nc(SCC(=O)NCCc2ccccc2)c(C#N)c1-c1cccs1	dFosB act-1 36 (no result: S100A4 inh HTS) | dFosB act-2 inactive
CC(C)c1ccc(N(C(=O)c2snc(C(N)=O)c2N)C(C(=O)NC2CCCC2)c2ccncc2)cc1 (stereo not given)	dFosB act-1 40 | dFosB act-2 inactive
CCOc1ncccc1C(=O)N1CCN(S(=O)(=O)c2ccc(Br)cc2Cl)CC1	none (no result: C2C12 statin)
Cc1cccc(NC(=O)Cn2c(C)c(C#N)c3ccccc32)c1C	dFosB act-1 32 (no result: S100A4 inh HTS) | dFosB act-2 inactive
CCOc1ccccc1NC(=O)CNC(=O)c1nn(-c2ccc(OC)c(OC)c2)c(=O)c2ccccc12	none
CN(C)c1nc(N)nc(CSc2nc3cc(Cl)ccc3o2)n1	dFosB act-1 28 (no result: S100A4 inh HTS) | dFosB act-2 inactive
COc1ccc(OC)c2sc(NC(=O)c3cccc(N4C(=O)CCC4=O)c3)nc12	dFosB act-1 67 (no result: CAL PDZ FP-1) | dFosB act-2 inactive
C[C@@H]1CN([C@H](C)CO)C(=O)Cc2cc(NC(=O)Cc3cn(C)c4ccccc34)ccc2O[C@@H]1CN(C)Cc1ccccc1	none (no result: CAL PDZ FP-1, dFosB act-1, CAL PDZ FP-2, CDK5 inh)
C[C@@H]1CN([C@H](C)CO)C(=O)Cc2cc(NS(=O)(=O)c3cccs3)ccc2O[C@H]1CN(C)CC1CCCCC1	none (no result: CAL PDZ FP-1, dFosB act-1, CAL PDZ FP-2, CDK5 inh)
Cc1cccc(C(=O)Oc2ccc(/C=N/NC(=O)c3ccc(O)cc3)cc2)c1	dFosB act-1 34 | dFosB act-2 inactive
COc1cc2c(cc1OC)-c1cc3ccc4c(c3c[n+]1CC2)OCO4	dFosB act-1 37.6 | dFosB act-2 inactive
O=C(CCC(=O)Nc1ccccc1Cl)NNC(=O)COc1ccc([N+](=O)[O-])cc1	dFosB act-1 16.7 (no result: CAL PDZ FP-1) | dFosB act-2 inactive
Cc1cccc(C)c1NC(=O)COC(=O)c1ccc(N2CCCC2)c([N+](=O)[O-])c1	dFosB act-1 51 (no result: S100A4 inh HTS, C2C12 statin) | dFosB act-2 inactive
Cc1cc(OCC(=O)OCC(=O)Nc2cccnc2Cl)ccc1Cl	none
CC(=O)c1ccc(S(=O)(=O)N2CCn3cccc3C2C)cc1 (stereo not given)	none
Cc1ccc(-c2nc(CN3CCCCC3CCN3CCCC3=O)c(C)o2)o1 (stereo not given)	none
N#C/C(=C\c1c[nH]c2ccccc12)C(=O)Nc1ncc(Cc2ccc(Cl)cc2Cl)s1	dFosB act-1 31 (no result: C2C12 statin) | dFosB act-2 inactive
O=C(CSc1cn(CC(=O)N2CCCCC2)c2ccccc12)NCC1CCCO1 (stereo not given)	none
Cc1ccc2c(c1)NC(=O)c1cc([N+](=O)[O-])ccc1O2	dFosB act-1 31 (no result: CAL PDZ FP-1, C2C12 statin) | dFosB act-2 inactive
Cc1c(Cl)c([N+](=O)[O-])nn1CC(=O)NCc1ccc(Cl)cc1	none
CCCN1[C@H](C(=O)NCCCN(C)C)[C@@H](CO)[C@@H]2Cn3c(ccc(C4=CCCC4)c3=O)[C@@H]21	none (no result: CAL PDZ FP-1, dFosB act-1, CAL PDZ FP-2, CDK5 inh)
O=C(N/N=C/c1ccc(OC(=O)c2cccs2)cc1)c1cccc(F)c1	dFosB act-1 61 (no result: CAL PDZ FP-1) | dFosB act-2 inactive
CC(NC(=O)Cc1ccccc1)C(c1ccccc1)N1CCOCC1 (stereo not given)	none
CCOc1ccc2[nH]c3c(=O)n(CCc4ccc(OC)cc4)cnc3c2c1	dFosB act-1 18.3 | dFosB act-2 inactive
CCOC(=O)C1=CCN(S(=O)(=O)c2ccccc2Br)C1c1ccc(Br)cc1 (stereo not given)	none (no result: CAL PDZ FP-1, dFosB act-1, CAL PDZ FP-2, CDK5 inh)

Screening data deposited in PubChem by Broad Institute.
